# ChEMBL document CHEMBL1141358, “Antioxidant phenylpropanoid-substituted epicatechins from Trichilia catigua” (J Nat Prod, 2007)
# The source made the active and inactive calls. No cut-off for these calls is given here.
# What was measured:
# [1] = DPPH radical scavenging activity; type: functional
# Summary of the method: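 Samples dissolved in EtOH and diluted to 500, 100, 50 and 10 µg/mL (concentrations before mixing). Each 20 µL aliquot was mixed immediately with 180 µL DPPH, with an EtOH blank. After 20 min, A517 was read. Scavenging was taken as the fall in DPPH absorbance relative to a sample-free DPPH control. IC50 was interpolated from concentration-inhibition curves as the mean of triplicates.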
# PC-12 [2] = assay: Neurotrophic effect in rat NGF-induced PC12 cells upto 100 uM; type: functional, cell-based
# Summary of the method: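 PC12 cells were co-treated with NGF and test compounds at 1–100 µM, then checked for neurotrophic effects.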
# PC-12 [3] = assay: Neurotrophic effect in rat PC12 cells; type: functional, cell-based
# Summary of the method: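 PC12 cells without NGF were exposed to test compounds at 1–100 µM and examined for neurotrophic activity.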
SMILES,IC50 [1],Activity (PC-12 [2]),Activity (PC-12 [3])
Oc1cc(O)c2c(c1)O[C@H](c1ccc(O)c(O)c1)[C@@H](O)C2 [CATECHIN],10 µM,,
COC(=O)C[C@H]1c2cc(O)c(O)cc2Oc2cc(O)c3c(c21)O[C@H](c1ccc(O)c(O)c1)[C@H](O)C3 [CATIGUANIN B],6.7 µM,,
COC(=O)C[C@@H]1c2cc(O)c(O)cc2Oc2cc(O)c3c(c21)O[C@H](c1ccc(O)c(O)c1)[C@H](O)C3 [CATIGUANIN A],7.1 µM,inactive,inactive
O=C1C[C@H](c2ccc(O)c(O)c2)c2c(O)cc3c(c2O1)C[C@@H](O)[C@@H](c1ccc(O)c(O)c1)O3 [CINCHONAIN IC],2.5 µM,,

# The remaining molecules from weak to strong by IC50 [1], led by results:
IC50 [1],SMILES,Activity (PC-12 [2]),Activity (PC-12 [3])
9.4 µM,O=C1C[C@@H](c2ccc(O)c(O)c2)c2c(cc(O)c3c2O[C@H](c2ccc(O)c(O)c2)[C@H](O)C3)O1 [CINCHONAIN IA],inactive,inactive
5.1 µM,O=C1C[C@H](c2ccc(O)c(O)c2)c2c(cc(O)c3c2O[C@H](c2ccc(O)c(O)c2)[C@H](O)C3)O1 [CINCHONAIN IB],,
2.3 µM,O=C1C[C@@H](c2ccc(O)c(O)c2)c2c(O)cc3c(c2O1)C[C@@H](O)[C@@H](c1ccc(O)c(O)c1)O3 [CINCHONAIN ID],,
